This is an account of results in ChEMBL document CHEMBL1770105, “Discovery and evaluation of pyrazolo[1,5-a]pyrimidines as neuropeptide Y1 receptor antagonists” (Bioorg Med Chem Lett, 2011).

Series [1] in a line: Selectivity ratio of NPY Y1 receptor over CRHR.
In series [2] the target is T1, Corticotropin-releasing factor receptor 1 (Homo sapiens, UniProt P34998).
T1 sequence (P34998 whole entry): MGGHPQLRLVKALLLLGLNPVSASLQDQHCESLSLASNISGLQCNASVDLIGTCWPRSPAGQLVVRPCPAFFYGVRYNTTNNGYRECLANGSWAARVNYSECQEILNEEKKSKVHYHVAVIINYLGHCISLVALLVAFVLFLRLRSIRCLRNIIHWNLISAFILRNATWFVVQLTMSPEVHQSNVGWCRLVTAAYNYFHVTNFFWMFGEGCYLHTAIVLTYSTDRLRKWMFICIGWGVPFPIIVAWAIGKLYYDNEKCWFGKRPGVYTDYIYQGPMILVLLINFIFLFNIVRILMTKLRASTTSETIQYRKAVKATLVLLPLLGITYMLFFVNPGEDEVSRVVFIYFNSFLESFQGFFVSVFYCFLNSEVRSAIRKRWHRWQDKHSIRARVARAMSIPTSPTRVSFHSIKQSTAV
Briefly: Binding affinity to CRHR.

Series [3] has as its target T2, Neuropeptide Y receptor type 1 (Homo sapiens, UniProt P25929).
T2 sequence (P25929 whole entry): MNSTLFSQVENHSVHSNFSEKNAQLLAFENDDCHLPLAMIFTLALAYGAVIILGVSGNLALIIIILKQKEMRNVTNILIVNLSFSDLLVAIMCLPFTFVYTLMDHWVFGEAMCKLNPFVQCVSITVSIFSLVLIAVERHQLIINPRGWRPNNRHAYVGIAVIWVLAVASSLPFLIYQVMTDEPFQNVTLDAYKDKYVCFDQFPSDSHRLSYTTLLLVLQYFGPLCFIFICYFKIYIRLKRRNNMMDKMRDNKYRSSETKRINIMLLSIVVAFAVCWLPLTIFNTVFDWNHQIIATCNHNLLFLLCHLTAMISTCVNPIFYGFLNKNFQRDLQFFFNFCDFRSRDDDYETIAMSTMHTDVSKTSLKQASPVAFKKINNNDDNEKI
Briefly: Displacement of [125I]-PYY from human recombinant NPY Y1 receptor overexpressed in membrane of Sf9 cells. In short, it runs like this:
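Human Y1 receptor: 125I-PYY displacement on Sf9 membranes overexpressing recombinant hY1R. Ki values are single determinations run in triplicate.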

Series [4] is described as follows: Ratio of fraction unbound drug level in brain to plasma in Mdr1a/1b knockout mouse to FVB mouse at 5 mg.kg, sc after 0.5 hrs. The series is classed as ADME, organism-based. In short, it runs like this:
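Brain and plasma levels measured in Mdr1a/1b knockout and wild-type FVB mice 0.5 h after a 5 mg/kg sc dose. Brain/plasma ratios calculated from unbound fractions, measured by equilibrium dialysis of brain homogenate and plasma. Result expressed as knockout B/P over FVB B/P.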

The target in series [5] is T2, Neuropeptide Y receptor type 1. Briefly: Antagonist activity at NPY Y1 receptor in human SK-N-MC cells assessed as inhibition of NPY-induced calcium mobilization by FLIPR assay. The series is classed as functional, cell-based. In short, it runs like this:
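SK-N-MC neuroblastoma cells plated at 25,000/well 4 days ahead, loaded with Fluo-3 for 1 h in 5% CO2, washed and resuspended in assay buffer (5 mM KCl, 115 mM NaCl, 0.96 mM NaH2PO4, 1 mM MgSO4, 2 mM CaCl2, 5 mM D-glucose) containing test compound.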
In general terms: Calcium assays in cells follow changes in intracellular calcium, usually with a dye or a luminescent sensor.

Series [6] is described as follows: Plasma clearance in Sprague-Dawley rat at 1 mg/kg, iv and 3 mg/kg, po. Format: ADME, organism-based. In short, it runs like this:
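Overnight-fasted, jugular-vein-cannulated SD rats (water ad libitum) dosed by oral gavage (3 mg/kg in 0.5% methyl cellulose, 2 mL/kg, n = 2) or iv via the jugular vein (1.0 mg/kg in 50% PEG, 1 mL/kg, n = 2).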

Series [7] in a line: Fraction unbound in Sprague-Dawley rat plasma at 1 mg/kg, iv and 3 mg/kg, po. Format: ADME, organism-based.
The subject of series [8] is Rattus norvegicus. The experiment in a line: Unbound plasma clearance in Sprague-Dawley rat 1 mg/kg, iv and 3 mg/kg, po. Format: ADME, organism-based. The note with it: in vivo.
Series [9] relates to Rattus norvegicus. Briefly: Antihypertensive activity in Sprague-Dawley rat assessed as inhibition of NPY-induced increase in arterial pressure at 3 mg/kg, iv. The series is classed as functional. Particulars: Artery. In short, it runs like this: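 Overnight-fasted SD rats anesthetized with inactin (100 mg/kg ip), tracheal and femoral arterial/venous cannulae, on a heated pad. Arterial pressure and heart rate recorded every 5 s. NPY given as iv bolus every 15 min. After the third NPY bolus, compound given iv at 3 mg/kg in saline (1 mL/kg), followed by three further NPY injections.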

For the compound `CCN(CCN)c1nc(C)nc2c1c1ccccc1n2-c1c(C)cc(C)cc1C`, the Ratio in series [1] was found to be 29. In series [2], this compound had a Ki of 4470 nM.
On to `COc1cc(Cl)c(-c2c(C)nn3c(NCC(C)(C)NC4CCOCC4)cc(C)nc23)c(Cl)c1`, for which the Ki in [3] is 141 nM. In series [4], the “Knockout-to-FVB ratio of unbound brain/plasma ratio” value amounted to 4.
Regarding `COc1cc(Cl)c(-c2c(C)nn3c(NCCNC4CCCCC4F)cc(C)nc23)c(Cl)c1` (mixture of isomers), the Ki in series [3] is 5 nM. Further, in series [4], the “Knockout-to-FVB ratio of unbound brain/plasma ratio” value was found to be 8.
For `Cc1cc(C)c(-c2c(C)nn3c(NCCN)cc(C)nc23)c(C)c1`, the Ki was 2300 nM in series [3] and over 10000 nM in series [2].
For the compound `CCOc1cc(Cl)c(-c2c(C)nn3c(NCCNC4CCOCC4)cc(C)nc23)c(Cl)c1`, the Ki in series [3] worked out at 3 nM. For the same compound, in [5], the IC50 was determined as 15 nM. Besides, in series [6], the clearance came out at 28 mL/min/kg. In [7], this compound had a fraction unbound of 0.029. In the series with Rattus norvegicus [8], this compound yielded a CL of 996 mL/min/kg. For the same compound, the inhibition in vivo at 3 mg/kg in the series with Rattus norvegicus [9] is 47%.
Regarding `CCCOc1cc(Cl)c(-c2c(C)nn3c(NCCNC4CCOCC4)cc(C)nc23)c(Cl)c1`, in [3], the Ki amounted to 8 nM. In [5], the IC50 came to 207 nM. In series [6], this compound returned a clearance of 25 mL/min/kg. In addition, the fraction unbound in [7] turned out to be 0.011. The CL in the series with Rattus norvegicus [8] was 2273 mL/min/kg. Also, the inhibition in vivo at 3 mg/kg in the series with Rattus norvegicus [9] was found to be 0%.
`Cc1cc(NCCNC2CCOCC2)n2nc(C)c(-c3c(Cl)cccc3Cl)c2n1`: in series [3], the Ki was 7 nM.

One may read the Ki as the dissociation constant of the complex between target and ligand, obtained from inhibition or displacement. For orientation: IC50 means the concentration that gives 50% inhibition. Broadly, the fraction unbound is free concentration divided by total concentration. The term inhibition in vivo denotes the share of the control response that was lost under treatment.
